Screening results: PubChem, several laboratories
STAT1 inh: STAT1 signaling inhibitors, primary screen, cell-based, HTS, luciferase reporter; NIH 3T3 STAT1-luciferase reporter, IFN-gamma, luminescence; AID 920, 2007; inhibition, % at 5.5 µM; 0.35% of 200,000 active;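 active = inhibition above a set limit, the mean inhibition across all tested compounds plus 3 SD, cut at about 34% in these data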;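 note: 0% = IFN-gamma with DMSO and 100% = IFN-gamma with 300 µM nifuroxazide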
Cl transport mod: KCC2 cotransporter modulators, thallium flux, primary screen, cell-based, HEK293 KCC2, FluoZin-2 fluorescence, MLSMR. AID 1456, 2008. KCC2 cells, thallium flux FluoZin-2 fluorescence. 2.2% of 190,000 active. B-score of Tl+ flux slope (higher = more flux/activation; lower = inhibition) at 10 µM. Solute carrier family 12 member 5 (Homo sapiens), Q9H2X9;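 active = thallium flux slope and its plate-corrected score both differing from the plate sample mean at a set confidence after two filtering rounds, in either direction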;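 note: slope of fluorescence scaled to starting intensity during 10 to 20 s after thallium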
HSV augment: enhancers of HSV replication in host cells, fold increase, host cell viability; maximum fold increase; 0.005% of 220,000 active; HSV replication augmentation in cells; AID 1956, 2009; in the data active = maximum fold increase above about 1.5; inconclusive = no clear call, values can overlap the other calls; tested in PC3 cells
STAT1 act: STAT1 signaling activators, primary screen, cell-based, HTS, luciferase reporter | NIH 3T3 STAT1-luciferase reporter, IFN-gamma, luminescence; 100% = IFN-gamma alone, no compound | activation (% of control), % at 5.5 µM | 2.6% of 200,000 active | AID 932, 2007;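 active = activation above the screen-wide mean activation plus 3 SD, cut at about 130% in these data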;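 note: raw ratio to IFN-gamma control signal so 100% means no change and 0% no light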
STAT3 act: IL-6 driven STAT3 reporter potentiators, primary screen, U3A cells, luciferase, luminescence, MLSCN library | IL-6 STAT3-luciferase reporter; 100% = signal with IL-6 EC80 alone | activation (% of control), % at 5.6 µM | 0.91% of 190,000 active | AID 871, 2007;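 active = activation above the screen-wide mean of compound activation plus 3 SD, cut at about 130% in these data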;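 note: 0% = background luminescence of wells with medium and substrate only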
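Material: human U3A cells carrying STAT3-luciferase construct. Measured by: reporter luminescence signal. Timing: compound 1 h, then IL-6 6 h at 37 °C.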
STAT3 inh: IL-6 driven STAT3 reporter inhibitors, primary screen, U3A cells, luciferase, luminescence, MLSCN library; IL-6 STAT3-luciferase reporter; host cell line lacks STAT1; inhibition, % at 5.5 µM; 0.89% of 190,000 active; AID 862, 2007;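 active = inhibition above the mean inhibition across all screened compounds plus 3 SD, cut at about 44% in these data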;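 note: 0% = DMSO only wells and 100% = 100 µM nifuroxazide control wells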
KCC2 secondary: KCC2 modulators in sodium-free buffer, confirmation, cell-based, HEK293 KCC2, thallium flux, secondary assay; shares compounds with Cl transport mod; FluoZin2 fluorescence; hits give high values; normalised thallium flux (F/F0 slope) at 10 µM; 15% of 3,700 active; AID 1713, 2009;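 active = thallium flux slope above the same plate's solvent-only control mean plus 3 SD; inconclusive = the two replicate wells disagree; inactive = no significant difference from solvent-only control wells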
KCC2 bumet counter: thallium flux persisting under bumetanide in KCC2 cells, confirmation, counter-screen for KCC2 modulator project, cell-based, HEK293 KCC2, FluoZin2, secondary assay 3; shares compounds with Cl transport mod; HEK293-KCC2 + bumetanide/ouabain; hits give high values; normalized thallium flux at 10 µM; 49% of 3,700 active; AID 1714, 2009;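 active = thallium entry rate above the same plate's blocked-transporter control wells by more than 3 SD; inconclusive = the two repeat wells disagree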;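 note: raw slope of fluorescence over initial fluorescence between 10 and 20 s after thallium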
KCC2 secondary2: KCC2 modulators without ouabain present, confirmation, cell-based, HEK293 KCC2, thallium flux, FluoZin2, secondary assay 2; normalized thallium flux at 10 µM; thallium flux FluoZin2 fluorescence; actives lie on both sides; F/F0 rise rate, 10–20 s post-thallium; 23% of 3,700 active; shares compounds with Cl transport mod;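 active = thallium flux slope more than 3 SD above or below the plate's solvent-only control mean, mostly below; inconclusive = the two repeat wells disagreed; inactive = no significant shift from solvent-only controls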;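 note: raw slope with 0.1% DMSO as baseline and bumetanide as block control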
HEK293 Tl flux: thallium flux modulation in parental HEK cells, confirmation, counter-screen for KCC2 modulator project, cell-based, counterscreen 1 | shares compounds with Cl transport mod | HEK293 parental cells, thallium flux FluoZin2, ouabain; baseline-ratio fluorescence slope, 10–20 s after thallium | thallium flux rate (normalised fluorescence) at 10 µM | 46% of 3,700 active | AID 1716, 2009;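 active = thallium flux rate significantly above the same plate's solvent-only control wells, beyond their mean plus 3 SD; inconclusive = the two replicate wells gave conflicting results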
KCC2 retest ouab: KCC2 inhibitors and activators, ouabain retest, confirmation, HEK-KCC2 cells; raw Tl+ flux slope (below DMSO = inhibition, above = activation) at 10 µM; HEK293-KCC2, thallium flux FluoZin2 fluorescence; bidirectional: low = inhibitor, high = activator; shares compounds with Cl transport mod; 48% of 3,700 active;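 active = thallium flux slope beyond 3 SD from same-plate DMSO control mean in most replicates, usually higher, sometimes lower; inconclusive = repeat tests gave conflicting results; inactive = no significant difference from controls in most replicates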;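 note: slope of initial-normalized fluorescence between seconds 10 and 20 after thallium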
HEK counter2: native HEK Tl+ uptake effects, second counter-screen – HEK cells, counterscreen 2, counter-screen for KCC2 modulator project, confirmation | shares compounds with Cl transport mod | HEK293 parental, thallium flux FluoZin-2 fluorescence slope | thallium flux slope at 10 µM | 33% of 3,700 active;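 active = thallium flux slope above the same plate's solvent-control mean plus 3 SD in both duplicate wells; inconclusive = duplicate wells that disagreed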;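 note: run without ouabain in cells lacking the KCC2 cotransporter; slope of fluorescence scaled to its starting value between 10 and 20 s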
The depositor's hits bear a star; i = inactive; ? = inconclusive; · = not tested or not shown. Compounds with a hit are over-represented: about 5.5% of the library has one in this group of screens.

SMILES	STAT1 inh	Cl transport mod	HSV augment	STAT1 act	STAT3 act	STAT3 inh	KCC2 secondary	KCC2 bumet counter	KCC2 secondary2	HEK293 Tl flux	KCC2 retest ouab	HEK counter2
NC1=NC(=O)C(CC(=O)c2ccc(Cl)cc2)S1 (centres undefined)	-1	-0.086	i	101	95	8	·	·	·	·	·	·
O=[N+]([O-])c1ccc(-c2cn(-c3ccccc3F)c(=S)[nH]2)cc1	-10	5.8*	i	109	94	9	0.0093	0.012*	0.031	0.0089*	?	0.011*
CS(=O)(=O)N(CCc1ccccc1)CC(=O)N1CCCCC1	8	-0.2	i	93	95	10	·	·	·	·	·	·
CCOC(=O)c1ccc(NC(=O)c2nn(C)cc2Br)cc1	-17	·	i	115	89	20	·	·	·	·	·	·
CCOC(=O)N1CCN(C(=O)c2ccc3c(=O)n(Cc4ccccc4)c(=S)[nH]c3c2)CC1	-6	4.6*	i	106	104	-1	0.0092	0.026*	0.029	0.012*	0.028*	0.011*
CC(=O)c1cccc(NC(=O)Nc2ccc(C(=O)N3CCCC3)cc2)c1	14	7.4*	i	87	88	13	?	0.0038	0.027	0.0064	0.016	0.0094
O=C1Nc2ccc([N+](=O)[O-])cc2OC1CCN1CCN(Cc2ccc3c(c2)OCO3)CC1 (centres undefined)	8	-1.1	i	90	101	4	·	·	·	·	·	·
CCOc1ccc(C(=O)NCC(=O)N2CCc3ccccc3C2)cc1OCC	2	-2	i	99	94	8	·	·	·	·	·	·
C/C(=N\NC(=S)NCc1ccccc1)c1ccc(Br)cc1	-5	1.6	i	102	99	6	·	·	·	·	·	·
Cc1ccccc1C(=O)NC(=S)Nc1ccccc1N1CCCC1	7	11*	i	92	110	0	0.0068	0.025*	0.031	0.026*	0.03*	0.015*
O=c1cc(CSc2ccc(S(=O)(=O)N3CCCCC3)cn2)nc2sccn12	2	·	i	98	94	11	·	·	·	·	·	·
O=C(Cn1cnc2c(nnn2-c2ccc(F)cc2)c1=O)N1CCCc2ccccc21	4	-4.4*	i	96	91	13	0.0071	0.0048	0.027	0.0075	0.017	0.0099
O=C(Nc1nc(-c2ccccc2)cs1)c1cccs1	-30	-1.2	i	128	93	12	?	0.0094*	0.031	0.0073	?	0.0099
CCOC(=O)Cn1nc(-c2ccc(Cl)cc2)cc1N	-16	1	i	115	100	4	·	·	·	·	·	·
COc1ccccc1-c1cc(C(F)(F)F)nc(S(=O)(=O)CCCC(=O)NC(C)C)n1	23	0.0028	i	79	93	11	·	·	·	·	·	·
COC(=O)c1cc(OC)c(OC)cc1NC(=O)c1cc(C(C)(C)C)oc1C	·	1.1	i	·	·	·	·	·	·	·	·	·
O=C(Cc1cccc2ccccc12)N/N=C/c1ccc(Sc2cccc3cccnc23)o1	3	10*	·	97	97	11	0.0062	0.013*	0.036	0.011*	0.025*	0.013*
CCn1c(O)c(N=NC(=S)NCC2CCCO2)c2ccccc21 (centres undefined)	11	53*	i	90	92	10	0.0071	0.078*	0.058*	0.055*	0.067*	0.056*
COc1ccc(C2=CSC3=NNC4(CCCCC4)NN23)cc1	-8	-0.43	i	107	95	14	·	·	·	·	·	·
CSc1cccc(NC(=O)C2CCN(S(=O)(=O)c3ccc(F)cc3)CC2)c1	13	·	i	88	93	11	0.0077	0.0053	0.034	0.0044	?	0.01
COc1ccc(C(=O)NC(=S)N2CCCc3ccccc32)cc1OC	-5	5.3*	i	103	91	17	0.011	0.023*	0.033	0.012*	?	0.012*
O=c1[nH]c(-c2ccccn2)nc(C(F)(F)F)c1Br	9	0.51	i	91	97	14	·	·	·	·	·	·
Nc1nccc(-c2cccs2)n1	-11	0.026	i	108	104	2	·	·	·	·	·	·
Cc1ccc2[nH]c3c(c2c1)CN(C(=O)CN1CCCCC1)CC3	·	1.4	i	·	·	·	·	·	·	·	·	·
CC(=O)c1ccc(N2CCN(C(=O)CCCc3nc4ccccc4s3)CC2)cc1	1	-1.3	i	99	92	17	·	·	·	·	·	·
O=C(c1cccc(S(=O)(=O)NCc2ccccc2)c1)N1CCN(Cc2ccccc2)CC1	-4	-2.7*	i	104	103	2	0.0073	0.0061*	0.03	0.0072	0.018	0.011
Cc1ccn(-c2cc(O)c(-n3ccc(C)n3)cc2O)n1	-3	-1	i	102	90	16	·	·	·	·	·	·
COC(=O)Cc1[nH]n(-c2nc3ccccc3s2)c(=O)c1C(C)=Nc1ccc(Cl)cc1	·	7.4*	i	·	·	·	0.0087	0.014*	0.03	0.013*	?	?
